Test results: PMC2864424 (Current Chemical Genomics, 2010)
Read-outs that look alike come from different tables or passages of the source.

What was measured:
[1] = test system: OATP1B1 and OATP1B3 (not distinguished); assay type: cell-based, human; conditions: human, CHO cells stably expressing OATP1B1 or OATP1B3, pH 7.4, probe FMTX, 5 µM
OATP1B1 [2] = conditions: read-out: Ki, inhibition of OATP1B1-mediated pitavastatin uptake; cited from earlier work
OATP1B3 [3] = molecular target: T1, OATP1B3 (Homo sapiens, UniProt Q9NPD5); assay type: cell-based; conditions: for preferential inhibition of OATP1B3-mediated FMTX transport: compared with OATP1B1
T1 sequence (Q9NPD5 1-702): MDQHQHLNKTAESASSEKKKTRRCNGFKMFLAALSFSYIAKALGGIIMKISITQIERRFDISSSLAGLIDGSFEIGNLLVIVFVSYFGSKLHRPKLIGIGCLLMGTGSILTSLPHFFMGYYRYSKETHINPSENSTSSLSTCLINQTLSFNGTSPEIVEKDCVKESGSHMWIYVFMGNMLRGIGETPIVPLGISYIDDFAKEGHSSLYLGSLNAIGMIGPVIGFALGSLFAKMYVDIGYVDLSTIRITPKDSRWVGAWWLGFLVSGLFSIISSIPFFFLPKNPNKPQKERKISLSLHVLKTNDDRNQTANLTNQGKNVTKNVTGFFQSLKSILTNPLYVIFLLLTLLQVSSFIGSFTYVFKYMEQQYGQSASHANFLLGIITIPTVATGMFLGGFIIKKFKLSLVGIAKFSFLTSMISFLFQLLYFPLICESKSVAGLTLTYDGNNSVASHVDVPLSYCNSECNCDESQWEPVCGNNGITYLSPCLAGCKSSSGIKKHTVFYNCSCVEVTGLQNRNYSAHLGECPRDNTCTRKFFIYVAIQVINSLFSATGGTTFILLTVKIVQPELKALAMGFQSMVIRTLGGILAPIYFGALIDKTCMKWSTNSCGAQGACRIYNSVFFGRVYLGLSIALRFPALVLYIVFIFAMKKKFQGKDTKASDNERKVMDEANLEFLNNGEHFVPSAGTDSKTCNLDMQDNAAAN

OATP1B1 [4] = molecular target: T2, OATP1B1 (Homo sapiens, UniProt Q9Y6L6); assay type: cell-based; conditions: 24-well plates
T2 sequence (Q9Y6L6 1-691): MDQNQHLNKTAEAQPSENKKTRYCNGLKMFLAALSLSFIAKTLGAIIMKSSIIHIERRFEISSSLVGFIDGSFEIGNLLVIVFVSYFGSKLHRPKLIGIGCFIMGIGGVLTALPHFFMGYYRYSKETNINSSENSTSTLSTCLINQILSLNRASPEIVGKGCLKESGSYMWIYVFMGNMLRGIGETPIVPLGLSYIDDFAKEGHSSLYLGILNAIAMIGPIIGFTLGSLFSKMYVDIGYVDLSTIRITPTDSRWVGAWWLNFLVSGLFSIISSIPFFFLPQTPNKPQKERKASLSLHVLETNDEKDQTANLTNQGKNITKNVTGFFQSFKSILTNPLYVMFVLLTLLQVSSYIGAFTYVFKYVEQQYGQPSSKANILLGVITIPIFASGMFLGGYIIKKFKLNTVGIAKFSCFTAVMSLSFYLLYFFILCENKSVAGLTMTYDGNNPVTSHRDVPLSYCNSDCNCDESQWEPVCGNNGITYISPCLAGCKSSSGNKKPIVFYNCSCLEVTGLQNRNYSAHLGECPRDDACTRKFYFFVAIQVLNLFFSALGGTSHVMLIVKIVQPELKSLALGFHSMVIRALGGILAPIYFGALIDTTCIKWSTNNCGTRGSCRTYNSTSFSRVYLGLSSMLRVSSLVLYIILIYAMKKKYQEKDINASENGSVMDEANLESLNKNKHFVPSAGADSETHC

OATP1B3 [5] = molecular target: T1, OATP1B3; assay type: cell-based
Summary of the method: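 Stably transfected CHO cells were grown at 37 °C, 5% CO2 in DMEM with 10% FBS, L-proline and 500 μg/ml G-418, passaged twice weekly and used up to passage 55. Cells were washed with 37 °C uptake buffer (pH 7.4) and incubated with fluorescent compound at 37 °C. Cells were then washed four times with ice-cold buffer and lysed in 1% Triton X-100. Fluorescence was read at 485/528 nm, with Vmax expressed per mg protein per min.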

OATP1B1 and OATP1B3 = assay type: cell-based, human; conditions: primary screen of FMTX uptake by OATP1B1 or OATP1B3
OATP1B1 [6] = conditions: read-out: Ki, inhibition of fexofenadine transport, OATP1B1; cited from earlier work
OATP1B3 [7] = conditions: read-out: Ki, inhibition of fexofenadine transport, OATP1B3; cited from earlier work
OATP1B1 [8] = conditions: read-out: Ki, inhibition of BSP transport, OATP1B1; cited from earlier work
OATP1B3 [9] = conditions: read-out: Ki, inhibition of BSP transport, OATP1B3; cited from earlier work
OATP1B1 [10] = conditions: read-out: IC50, inhibition of bosentan transport, OATP1B1; ref Treiber et al. 5; cited from earlier work
OATP1B3 [11] = conditions: read-out: IC50, inhibition of bosentan transport, OATP1B3; ref Treiber et al. 5; cited from earlier work
OATP1B1 [12] = conditions: read-out: IC50, inhibition of Ro 48-5033 uptake, OATP1B1; ref Treiber et al. 5; cited from earlier work
OATP1B3 [13] = conditions: read-out: IC50, inhibition of Ro 48-5033 uptake, OATP1B3; ref Treiber et al. 5; cited from earlier work
OATP1B1 [14] = molecular target: T2, OATP1B1; assay type: cell-based; conditions: for preferential / selective inhibition of OATP1B1-mediated FMTX transport: compared with OATP1B3
wild-type CHO cells = test: FMTX uptake into wild-type CHO cells, 96-well plates; assay type: cell-based, Chinese Hamster; conditions: 5 μM FMTX, 30 min, room temperature
Summary of the method: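 Cells were washed three times with room-temperature buffer and given 5 µM FMTX for 30 min at room temperature. They were then washed four times and lysed in 1% Triton X-100 in PBS. Fluorescence was read at ex 485/em 528 nm.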

OATP2B1 = conditions: cited from earlier work
[15] = substrate: O=C1OC2(c3ccc(O)cc3Oc3cc(O)ccc32)c2ccccc21; assay type: cell-based, human; conditions: other: 37 °C, 2 min, 24-well plates, net uptake
[16] = 5 μM FMTX, 30 min, room temperature, 96-well plates
[17] = 5 μM FMTX, 30 min, room temperature, 96-well plates, no inhibitor

## CN(Cc1cnc2nc(N)nc(N)c2n1)c1ccc(C(=O)N[C@@H](CCC(=O)O)C(=O)O)cc1 [methotrexate]
[1]
  inhibition at 30 min, 100 µM: 30%
OATP1B1 [2]
  Ki: > 300 µM

## C[C@H]1C[C@H]2[C@@H]3CCC4=CC(=O)C=C[C@]4(C)[C@@]3(Cl)[C@@H](O)C[C@]2(C)[C@@]1(O)C(=O)CO [Beclomethasone]
OATP1B3 [3]; FMTX uptake IC50 values
  selectivity for OATP1B3 over OATP1B1: about 5 fold
OATP1B3 [3]
  preferential inhibition of OATP1B3-mediated FMTX transport: preferential inhibitors
OATP1B3 [3]; listed as beclamethasone
  preferential inhibition of OATP1B3-mediated FMTX transport: preferentially inhibited OATP1B3

## O=C1OC2(c3ccc(O)cc3Oc3cc(O)ccc32)c2ccccc21 [fluorescein]
OATP1B1 [4]; 1 µM, 30 min
  transported by OATP1B1: transported
OATP1B3 [5]; human, CHO cells stably expressing OATP1B3, pH 7.4
  Km at 2 min: 82 ± 10 µM

## Alexa Fluor® 488 methotrexate [AMTX]
OATP1B3 [5]; 1 µM, 30 min, 24-well plates
  substrate of OATP1B3: not transported

## CO[C@H]1/C=C/O[C@@]2(C)Oc3c(C)c(O)c4c(O)c(c(/C=N/N5CCN(C)CC5)c(O)c4c3C2=O)NC(=O)/C(C)=C\C=C\[C@H](C)[C@H](O)[C@@H](C)[C@@H](O)[C@@H](C)[C@H](OC(C)=O)[C@@H]1C [Rifampicin]
[1]
  IC50 at 30 min: 1.3 to 1.5 µM
OATP1B1 and OATP1B3
  Prestwick library screening result: strongest inhibitors
OATP1B1 [6]
  Ki: 0.5 µM
OATP1B3 [7]
  Ki: 1.5 µM
OATP1B1 [8]
  Ki: 17 µM
OATP1B3 [9]
  Ki: 5 µM
OATP1B1 [10]
  IC50: 3.2 µM
OATP1B3 [11]
  IC50: 1.6 µM
OATP1B1 [12]
  IC50: ~50 µM
OATP1B3 [13]
  IC50: 0.8 µM

## O=C(O)c1cccnc1Nc1cccc(C(F)(F)F)c1 [Niflumic acid]
OATP1B1 [14]
  preferential / selective inhibition of OATP1B1-mediated FMTX transport: preferentially inhibited OATP1B1

## CCN1C[C@]2(COC)[C@H](O)C[C@H](OC)[C@@]34[C@@H]5C[C@@]6(O)[C@H](OC(=O)c7ccccc7)[C@@H]5[C@@](OC(C)=O)([C@@H]([C@H](OC)[C@H]23)[C@@H]14)[C@@H](O)[C@@H]6OC [Aconitine]
[1]
  IC50 at 30 min: > 100 µM

## Cc1ncc([N+](=O)[O-])n1CCO [Metronidazole]
[1]
  IC50 at 30 min: > 100 µM

## CC(C)C[C@H]1C(=O)N2CCC[C@H]2[C@]2(O)O[C@](NC(=O)[C@@H]3C=C4c5cccc6[nH]cc(c56)C[C@H]4N(C)C3)(C(C)C)C(=O)N12 [Ergocryptine]
OATP1B1 [14]
  preferential / selective inhibition of OATP1B1-mediated FMTX transport: preferentially inhibited OATP1B1

## CCOC(=O)c1cncn1[C@H](C)c1ccccc1 [Etomidate]
[1]
  IC50 at 30 min: > 100 µM

## CCOC(=O)Nc1ccc2c(c1)N(C(=O)CCN1CCOCC1)c1ccccc1S2 [Moricizine]
OATP1B3 [3]
  preferential inhibition of OATP1B3-mediated FMTX transport: preferentially inhibited OATP1B3

## O=C(COc1ccc(Cl)cc1)N1CCN(Cc2ccc3c(c2)OCO3)CC1 [Fipexide]
OATP1B1 [14]
  preferential / selective inhibition of OATP1B1-mediated FMTX transport: preferentially inhibited OATP1B1

## O=c1[nH]c(=O)n([C@H]2C[C@H](O)[C@@H](CO)O2)cc1C(F)(F)F [Trifluridine]
[1]
  IC50 at 30 min: > 100 µM

## Bromocryptine
OATP1B1 [14]
  preferential / selective inhibition of OATP1B1-mediated FMTX transport: preferentially inhibited OATP1B1

## CCOc1cc(CC(=O)N[C@@H](CC(C)C)c2ccccc2N2CCCCC2)ccc1C(=O)O [Repaglinide]
OATP1B1 [14]
  preferential / selective inhibition of OATP1B1-mediated FMTX transport: preferentially inhibited OATP1B1

## CC(C)(C)NC(=O)[C@@H]1C[C@@H]2CCCC[C@@H]2CN1C[C@@H](O)[C@H](Cc1ccccc1)NC(=O)[C@H](CC(N)=O)NC(=O)c1ccc2ccccc2n1 [saquinavir]
OATP1B1 and OATP1B3
  Prestwick library screening result: strongest inhibitors

## fluorescein-methotrexate [FMTX]
OATP1B1 [14]; [16]
  typical uptake, OATP1B1-expressing cells: 15,060 ± 1,540 fluorescent units
OATP1B1 [14]; [17]
  signal-to-basal ratio of uptake, OATP1B1: 3.4
OATP1B3 [3]; [16]
  typical uptake, OATP1B3-expressing cells: 33,880 ± 3,645 fluorescent units
OATP1B3 [3]; [17]
  signal-to-basal ratio of uptake, OATP1B3: 7.7
OATP1B1 [4]; 1 µM, 30 min
  transported by OATP1B1: transported
OATP1B1 [4]; 1 µM, 30 min, versus wild-type CHO
  uptake signal, OATP1B1: about 3 fold
OATP1B1 [4]; 37 °C, 2 min
  Vmax, OATP1B1: 961 ± 198 fluorescent units/mg protein * min
OATP1B1 [4]; read-out: apparent Km, OATP1B1, 37 °C, 2 min, net uptake
  Km: 3.8 ± 0.7 µM
OATP1B3 [5]; 1 µM, 30 min, 24-well plates, versus wild-type CHO
  uptake signal, OATP1B3: about 4.5 fold
OATP1B3 [5]; 37 °C, 2 min, 24-well plates
  Vmax, OATP1B3: 4772 ± 709 fluorescent units/mg protein * min
OATP1B3 [5]; Vmax/Km compared
  fold higher transport efficiency of OATP1B3 than OATP1B1: 2–3 fold
OATP1B3 [5]; read-out: apparent Km, OATP1B3, 37 °C, 2 min, 24-well plates, net uptake
  Km: 7.9 ± 2 µM
wild-type CHO cells
  typical uptake, wild-type CHO cells: 4,400 ± 80 fluorescent units

## CC(=O)[C@H]1CC[C@H]2[C@@H]3CCC4=CC(=O)CC[C@]4(C)[C@H]3CC[C@]12C [progesterone]
OATP1B1 [14]
  IC50: 5.4 ± 1.9 µM
OATP1B1 [14]; [16]
  effect on OATP1B1-mediated FMTX uptake: inhibited
OATP1B3 [3]
  EC50: 0.2 µM
OATP1B3 [3]; [16]
  effect on OATP1B3-mediated FMTX uptake: stimulated
OATP2B1
  effect on OATP2B1-mediated estrone-3-sulfate uptake: stimulate

B1: OATP1B1 (Homo sapiens) (protein)
chain: MDQNQHLNKTAEAQPSENKKTRYCNGLKMFLAALSLSFIAKTLGAIIMKSSIIHIERRFEISSSLVGFIDGSFEIGNLLVIVFVSYFGSKLHRPKLIGIGCFIMGIGGVLTALPHFFMGYYRYSKETNINSSENSTSTLSTCLINQILSLNRASPEIVGKGCLKESGSYMWIYVFMGNMLRGIGETPIVPLGLSYIDDFAKEGHSSLYLGILNAIAMIGPIIGFTLGSLFSKMYVDIGYVDLSTIRITPTDSRWVGAWWLNFLVSGLFSIISSIPFFFLPQTPNKPQKERKASLSLHVLETNDEKDQTANLTNQGKNITKNVTGFFQSFKSILTNPLYVMFVLLTLLQVSSYIGAFTYVFKYVEQQYGQPSSKANILLGVITIPIFASGMFLGGYIIKKFKLNTVGIAKFSCFTAVMSLSFYLLYFFILCENKSVAGLTMTYDGNNPVTSHRDVPLSYCNSDCNCDESQWEPVCGNNGITYISPCLAGCKSSSGNKKPIVFYNCSCLEVTGLQNRNYSAHLGECPRDDACTRKFYFFVAIQVLNLFFSALGGTSHVMLIVKIVQPELKSLALGFHSMVIRALGGILAPIYFGALIDTTCIKWSTNNCGTRGSCRTYNSTSFSRVYLGLSSMLRVSSLVLYIILIYAMKKKYQEKDINASENGSVMDEANLESLNKNKHFVPSAGADSETHC
[15]
  Km: 38 ± 5 µM
